pIC50: −log10 of the molar value.
What was measured:
[1] = target: T1, 3-oxo-5-alpha-steroid 4-dehydrogenase 2 (Homo sapiens, UniProt P31213); experiment: In vitro inhibition of human Steroid 5-alpha-reductase type 2 in transfected SW-13 cells using [3H]- delta4-Androstenedione as substrate; format: cell-based
T1 sequence (P31213 whole entry): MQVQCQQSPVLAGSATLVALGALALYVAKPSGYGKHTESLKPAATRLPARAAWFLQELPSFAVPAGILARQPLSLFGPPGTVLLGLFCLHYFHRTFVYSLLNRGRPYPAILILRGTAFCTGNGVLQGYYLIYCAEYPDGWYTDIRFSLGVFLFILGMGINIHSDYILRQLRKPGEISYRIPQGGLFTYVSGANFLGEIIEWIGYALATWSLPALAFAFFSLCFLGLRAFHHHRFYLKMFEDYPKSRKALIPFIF
Summary of the method: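 Homogenate of SW-13 cells transfected with human type II cDNA was the enzyme source. Compounds in ethanol were diluted in 50 mM Tris-HCl pH 7.5 with 20% glycerol and 1 mM EDTA. They were screened at 1 and 0.1 μM; those giving ≥50% inhibition at 1 μM were run at 12 concentrations, 0.1–1000 nM. Reactions used [3H]androstenedione and 500 μM NADPH for 60 min at 37 °C. Steroids were ether-extracted and TLC-separated, and androstanedione radioactivity was expressed as % of control.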

[2] = In vitro inhibition of 5-alpha-dihydrotestosterone stimulated shionogi cell proliferation.; format: functional; settings: Mus musculus
Summary of the method: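 Androgen-sensitive Shionogi mouse mammary carcinoma clone SEM-107 (passage 23) plated at 17400 cells/mL in MEM with 2% dextran-charcoal-treated FCS. Cells grew 13 days with medium changes every 3–4 days, then were methanol-fixed. DNA content was measured, and IC50 was fitted by weighted iterative nonlinear least squares.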

[3] = target: T2, 3-oxo-5-alpha-steroid 4-dehydrogenase 1 (Homo sapiens, UniProt P18405); experiment: In vitro inhibition of human tSteroid 5-alpha-reductase type I in transfected 293 cells using [3H]- delta4-Androstenedione as substrate.; format: cell-based, HEK293
T2 sequence (P18405 whole entry): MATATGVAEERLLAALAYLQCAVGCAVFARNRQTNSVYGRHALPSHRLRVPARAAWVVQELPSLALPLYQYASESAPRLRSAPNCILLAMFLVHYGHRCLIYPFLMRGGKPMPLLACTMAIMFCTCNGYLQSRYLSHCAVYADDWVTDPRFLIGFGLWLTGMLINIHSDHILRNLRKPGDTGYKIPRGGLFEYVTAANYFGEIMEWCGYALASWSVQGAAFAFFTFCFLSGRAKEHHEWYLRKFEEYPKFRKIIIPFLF
Summary of the method: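 Homogenate of 293 cells transfected with human type 1 cDNA was the enzyme source. Compounds in ethanol were diluted in 50 mM Tris-HCl pH 7.5 with 20% glycerol and 1 mM EDTA. Screening was at 1 and 0.1 μM, with 12-point IC50 curves (0.1–1000 nM) for actives. Reactions used [3H]androstenedione and 500 μM NADPH for 60 min at 37 °C, followed by ether extraction, TLC and counting of androstanedione as % of control.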

[4] = In vitro inhibition of 5-alpha-dihydrotestosterone stimulated shionogi cell proliferation; NA is not active; format: functional, Mus musculus
Summary of the method: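 Shionogi mouse mammary carcinoma clone SEM-107 (passage 23), plated at 17400 cells/mL in MEM with 2% charcoal-treated FCS. Grown 13 days with medium changed every 3–4 days. Methanol-fixed, DNA content measured. IC50 by weighted iterative nonlinear least-squares regression; means ± SEM.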

[5] = target: T1, 3-oxo-5-alpha-steroid 4-dehydrogenase 2; experiment: In vitro inhibition of human Steroid 5-alpha-reductase type 2 in transfected SW-13 cells using [3H]- delta4-Androstenedione as substrate; NA is not active; format: cell-based
Summary of the method: (§1)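 Homogenate of SW-13 cells transfected with human type II cDNA. Compounds diluted in 50 mM Tris-HCl pH 7.5, 20% glycerol, 1 mM EDTA, first screened at 1 and 0.1 μM. Those reaching 50% inhibition at 1 μM were run at 12 levels, 0.1–1000 nM. Incubated with 5 nM [3H]androstenedione and 500 μM NADPH, 60 min, 37 °C. Ether extraction, TLC, androstanedione radioactivity as % of control.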

[6] = target: T2, 3-oxo-5-alpha-steroid 4-dehydrogenase 1; experiment: In vitro inhibition of human Steroid 5-alpha-reductase type I in transfected 293 cells using [3H]- delta4-Androstenedione as substrate; NA is not active; format: cell-based; settings: hek293
Summary of the method: as §1, with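 “of 293” for “of SW-13”, “type 1” for “type II”, “with 1” for “with 5”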

[7] = target: T2, 3-oxo-5-alpha-steroid 4-dehydrogenase 1; experiment: In vitro inhibition of human Steroid 5-alpha-reductase type I in transfected 293 cells using [3H]- delta4-Androstenedione as substrate; format: cell-based, HEK293
Summary of the method: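 Homogenate of 293 cells transfected with human type 1 5α-reductase cDNA was used as enzyme. Compounds were dissolved in ethanol and diluted in 50 mM Tris-HCl pH 7.5 with 20% glycerol and 1 mM EDTA. They were screened at 1 and 0.1 μM; those giving ≥50% inhibition at 1 μM were tested at 12 concentrations from 0.1 to 1000 nM. Incubation used [3H]androstenedione and 500 μM NADPH for 60 min at 37 °C, followed by ether extraction, TLC, and counting of androstanedione as % of control.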

`CC(C)(C)NC(=O)[C@H]1CCC2C3CCC4=C(Cl)C(=O)CC[C@]4(C)C3CC[C@@]21C` (stereo partly specified) showed a pIC50 [1] of 6.72, a pIC50 [2] of 6.77 and a pIC50 [3] of less than 6.00.

For `[3H]C1CC2=CC(=O)CC[C@]2(C)[C@H]2CC[C@]3(C)C(=O)CC[C@H]3[C@H]12` (stereo partly specified), the pIC50 [1] was 7.08, the IC50 [4] was “Not Active” and the pIC50 [3] was 5.57.

Work on `CC(C)(C)NC(=O)[C@H]1CCC2C3CCC4=C(O)C(=O)CC[C@]4(C)C3CC[C@@]21C` (stereo partly specified) yielded a pIC50 [1] of 6.76, a pIC50 [2] of 6.62 and a pIC50 [3] of less than 6.00.

`CC(C)(C)NC(=O)[C@H]1CCC2C3CCC4=C(S)C(=O)CC[C@]4(C)C3CC[C@@]21C` (stereo partly specified) gave a pIC50 [1] of 6.36, a pIC50 [2] of 6.55 and a pIC50 [3] of 6.15.

With `CC(C)(O)C(=O)Nc1ccc([N+](=O)[O-])c(C(F)(F)F)c1` [HYDROXYFLUTAMIDE] the IC50 [5] was “Not Active”, the pIC50 [2] was 6.93 and the IC50 [6] was “Not Active”.

With `CC(C)(C)NC(=O)[C@H]1CC[C@H]2[C@@H]3CC[C@H]4NC(=O)C=C[C@]4(C)[C@H]3CC[C@]12C` [FINASTERIDE] the pIC50 [7] was 6.66, the pIC50 [1] was 8.07 and the IC50 [4] was “Not Active”.

`CC(C)(C)NC(=O)[C@H]1CCC2C3CCC4=C(Br)C(=O)CC[C@]4(C)C3CC[C@@]21C` (stereo partly specified) gave a pIC50 [1] of 6.41, a pIC50 [2] of 6.74 and a pIC50 [3] of 6.01.

From ChEMBL document CHEMBL1128573, “Synthesis and in vitro evaluation of 4-substituted N-(1,1-dimethylethyl)-3-oxo-4-androstene-17 beta-carboxamides as 5 alpha-reductase inhibitors and antiandrogens” (J Med Chem, 1995)
